From ChEMBL document CHEMBL4330143, “Maximizing ER-α Degradation Maximizes Activity in a Tamoxifen-Resistant Breast Cancer Model: Identification of GDC-0927” (ACS Med Chem Lett, 2019) come the findings set out here.

Series [1] has as its system Rattus norvegicus. Kind of series: In vivo agonist activity at ERalpha in CD-IGS rat assessed as increase in uterine weight at 60 mg/kg, po for 3 consecutive days measured at 24 hrs post last dose. The format is functional, organism-based.
Series [2] relates to MCF7. Kind of series: Antiproliferative activity against human MCF7 cells after 5 days by CellTiter-Glo assay. The conditions noted are these: MCF7, 120 h. (In general: Cellular ATP, detected with luciferase, serves as a proxy for viable cell number.)
The target in the next series is T1, Estrogen receptor (Homo sapiens, UniProt P03372).
T1 sequence (P03372 whole entry): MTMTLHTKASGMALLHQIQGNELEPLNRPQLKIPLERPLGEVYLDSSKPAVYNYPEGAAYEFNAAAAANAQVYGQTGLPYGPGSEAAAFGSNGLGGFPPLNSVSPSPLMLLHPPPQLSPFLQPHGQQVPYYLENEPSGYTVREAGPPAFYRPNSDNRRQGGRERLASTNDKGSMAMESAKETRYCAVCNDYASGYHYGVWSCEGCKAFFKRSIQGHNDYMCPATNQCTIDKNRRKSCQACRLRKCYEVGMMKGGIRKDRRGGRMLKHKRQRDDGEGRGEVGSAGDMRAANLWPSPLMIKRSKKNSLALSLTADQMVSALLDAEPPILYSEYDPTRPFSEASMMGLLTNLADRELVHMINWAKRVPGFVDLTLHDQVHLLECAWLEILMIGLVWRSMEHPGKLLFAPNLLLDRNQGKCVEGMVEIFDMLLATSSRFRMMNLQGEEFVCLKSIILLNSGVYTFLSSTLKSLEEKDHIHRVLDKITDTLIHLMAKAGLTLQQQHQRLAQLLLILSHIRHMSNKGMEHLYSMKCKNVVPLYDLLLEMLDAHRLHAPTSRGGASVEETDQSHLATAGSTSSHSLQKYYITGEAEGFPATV
In words: Induction of ERalpha degradation in human MCF7 cells assessed as decrease in ERalpha protein level after 4 hrs by InCell Western assay. The series is classed as cell-based.

Series [3] is described as follows: Cmax in nude mouse xenografted with tamoxifen-resistant human MCF7 cells at 100 mg/kg, po daily for 28 days measured on day 28 post last dose. The conditions noted are these: in vivo. The format is ADME, organism-based. Details: dose 100 mg/kg, route oral. In a few lines: (§1)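 Tamoxifen-resistant MCF-7 xenograft mice carrying subcutaneous 0.72 mg estradiol pellets. Plasma pharmacokinetics sampled on day 28 of the study, at take-down.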
(Xenograft models place foreign cells or tissue in a host animal.)

The next series concerns Mus musculus. In words: In vivo induction of ERalpha degradation in tumor of nude mouse xenografted with tamoxifen-resistant human MCF7 cells at 100 mg/kg, po daily for 28 days measured on day 28 post last dose. The format is functional, organism-based. In a few lines: (§2)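 Tamoxifen-resistant MCF-7 tumours grown subcutaneously in mice, with estradiol supplied from subcutaneous 0.72 mg estradiol pellets.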

The nature of series [4]: Unbound AUC (0 to 24 hrs) in nude mouse xenografted with tamoxifen-resistant human MCF7 cells at 100 mg/kg, po daily for 28 days measured on day 28 post last dose. The series is classed as ADME, organism-based. The conditions noted are these: in vivo. In a few lines:
as §1

Series [5] has as its system Rattus norvegicus. In words: In vivo inverse agonist activity at ERalpha in CD-IGS rat assessed as decrease in uterine weight at 10 mg/kg, po for 3 consecutive days measured at 24 hrs post last dose. The format is functional, organism-based. In a few lines: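 Rat uterine wet weight assay run in agonist mode, with no ethynyl estradiol added. Oral dosing at 10 mg/kg for 3 days. Uterine weights compared with those of vehicle-treated animals.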

Series [6] is described as follows: AUC in rat at 10 mg/kg, po daily for 3 days measured on day 3 post last dose. The format is ADME, organism-based. The conditions noted are these: in vivo.
In series [7] the test system is MCF7. In words: Antitumor activity against tamoxifen-resistant human MCF7 cells xenografted in nude mouse at 100 mg/kg, po daily for 28 days. The format is functional, organism-based. In a few lines: as §2
Series [8] can be described thus: Unbound fraction in mouse plasma. The format is ADME, cell-free.
Series [9] can be described thus: Unbound Cmax in nude mouse xenografted with tamoxifen-resistant human MCF7 cells at 100 mg/kg, po daily for 28 days measured on day 28 post last dose. The series is classed as ADME, organism-based. The conditions noted are these: in vivo, 672 h. In a few lines:
as §1

Series [10] in a line: Clearance in rat at 10 mg/kg, po daily for 3 days measured on day 3 post last dose. The format is ADME, organism-based. The conditions noted are these: in vivo.
A short description of series [11]: Oral bioavailability in rat at 10 mg/kg daily for 3 days measured on day 3 post last dose. The format is ADME, organism-based. The conditions noted are these: in vivo.
The nature of series [12]: AUC (0 to 24 hrs) in nude mouse xenografted with tamoxifen-resistant human MCF7 cells at 100 mg/kg, po daily for 28 days measured on day 28 post last dose. The conditions noted are these: in vivo. The series is classed as ADME, organism-based. Details: time < 24 hr, dose 100 mg/kg, route oral. In a few lines: as §1
The nature of series [13]: AUC in mouse at 10 mg/kg, po. The format is ADME, organism-based. The conditions noted are these: in vivo.

Active and inactive are the calls of the source. No cut-off for these calls is given here. Some results are limits rather than exact numbers.

On to `CC/C(=C(\c1ccccc1)c1ccc(OCCN(C)C)cc1)c1ccccc1`, for which the result in the series with Rattus norvegicus [1] was Active.
Regarding `CC1=C(c2cccc(O)c2)C(c2ccc(OCCN3CC[C@@H](C#N)C3)cc2)Oc2ccc(O)cc21` (some centres undefined), the IC50 stood at 3.6 nM with MCF7 [2] and 0.8 nM on Estrogen receptor.
Take `CC1=C(c2ccc(C#N)cc2)C(c2ccc(OCCN3CC(CF)C3)cc2)Oc2ccc(O)cc21` (centres undefined): the figures for the 50% inhibitory concentration (IC50) in the series with MCF7 [2] and at Estrogen receptor were 0.3 nM and 0.2 nM, respectively.
With `CC1=C(c2cccc(O)c2)C(c2ccc(OC[C@H](C)N3CC(CF)C3)cc2)Oc2ccc(O)cc21` (some centres undefined), the IC50 in the series with MCF7 [2] amounted to 0.3 nM; on Estrogen receptor, 0.2 nM.
For `CC1=C(c2ccc(F)cc2)[C@H](c2ccc(OCCN3CC(CF)C3)cc2)Oc2ccc(O)cc21`, the highest level in series [3] (Cmax) was 2300 ng/mL. Moreover, the outcome in the series on Mus musculus, in the series on Rattus norvegicus [5] and in the series on MCF7 [7] was Active. In series [4], the fAUC stood at 80 ng·h/mL. The compound further yielded an IC50 with MCF7 [2] of 0.2 nM. Further, the AUC at 72 h in [6] worked out at 1900 ng·h/mL. Moreover, the Fu in series [8] stood at 0.4%. The compound also registered a fCmax in series [9] of 0.009 µg/mL. The CL/F in series [10] was determined as 36 mL/min/kg. Also, in series [11], the bioavailability amounted to 42%. In addition, the AUC at 24 h in [12] was found to be 21000 ng·h/mL.
On to `CC1=C(c2cccc(O)c2)C(c2ccc(OCCN3CC[C@@H](CF)C3)cc2)Oc2ccc(O)cc21` (some centres undefined), for which the AUC in series [13] is 40 ng·h/mL. Moreover, the IC50 with MCF7 [2] stood at 0.2 nM; at Estrogen receptor it was 0.1 nM.
In the case of `CC1=C(c2cccc(O)c2)C(c2ccc(OCCN3CC[C@@H](C(F)F)C3)cc2)Oc2ccc(O)cc21` (some centres undefined), the IC50 with MCF7 [2] amounted to 0.4 nM; on Estrogen receptor, 0.2 nM.
Consider `CC1=C(c2cccc(O)c2)[C@H](c2ccc(OC[C@H](C)N3CC[C@@H](C)C3)cc2)Oc2ccc(O)cc21`, for which the concentration in series [3] peaked (Cmax) at 1300 ng/mL. Further, in the series with Mus musculus, the result was Active. Also, the fAUC in [4] was found to be 190 ng·h/mL. The outcome in the series on MCF7 [7] was inactive. Further, the Fu in series [8] is 1.6%. The fCmax in series [9] was 0.021 µg/mL. The CL/F in series [10] is > 60 mL/min/kg. The bioavailability in series [11] is < 15%. In series [12], this compound registered an AUC at 24 h of 12000 ng·h/mL.
The compound `CC1=C(c2cccc(O)c2)C(c2ccc(OCCN3CC(CF)C3)cc2)Oc2ccc(O)cc21` (centres undefined) gave an AUC in [13] of 160 ng·h/mL. For the same compound, the IC50 in the series on MCF7 [2] is 0.2 nM.
On to `COC[C@@H]1CCN(CCOc2ccc(C3Oc4ccc(O)cc4C(C)=C3c3cccc(O)c3)cc2)C1` (some centres undefined), for which the results for the IC50 in the series with MCF7 [2] and at Estrogen receptor were 0.4 nM and 0.3 nM, respectively.
Take `CC1=C(c2cccc(O)c2)C(c2ccc(OCCN3CCC[C@H]3CF)cc2)Oc2ccc(O)cc21` (some centres undefined): the IC50 with MCF7 [2] came out at 1.4 nM; at Estrogen receptor, 0.2 nM.

A word on the IC50: it is the concentration at which inhibition is half-maximal. For orientation: Cmax means the maximum level reached in the sampled fluid or tissue. As usually defined, the AUC is concentration integrated over time. A higher AUC goes with high exposure. For orientation: CL/F means clearance divided by bioavailability, as obtained after extravascular dosing. The term bioavailability denotes the share of a dose that reaches the circulation, judged against a reference dose that is usually intravenous. A high value points to much systemic uptake.
